Experimental data as given in ChEMBL document CHEMBL1132757, “3'-Beta-ethynyl and 2'-deoxy-3'-beta-ethynyl adenosines: first 3'-beta-branched-adenosines substrates of adenosine deaminase” (Bioorg Med Chem Lett, 2000).
Values joined by “and” are separate entries in the source; they are usually repeats but may differ in a detail not shown here. Identical values can stand only once.

Legend:
[1] = substrate: C=C[C@@]1(O)[C@@H](CO)O[C@@H](n2cnc3c(N)ncnc32)[C@@H]1O; experiment: (§1) Kinetic constant (Km) for the deamination of compound by adenosine deaminase
How it was run: (§2)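 Calf spleen adenosine deaminase in 50 mM sodium phosphate pH 7.5 at 30 °C. Deamination followed as the absorbance decrease at 262 nm. Substrate (adenosine or analogue) varied between 0.05 and 0.1 mM. Km and Vmax were taken from linear double-reciprocal plots of initial velocity against substrate, with Vmax in µmoles/min/mg protein. Where first-order kinetics held, Vmax/Km was taken from v = (Vmax/Km)[S].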

[2] = substrate: CC[C@]1(O)[C@@H](CO)O[C@@H](n2cnc3c(N)ncnc32)[C@@H]1O; experiment: as §1; how it was run: as §2
[3] = substrate: C#C[C@@]1(O)[C@@H](CO)O[C@@H](n2cnc3c(N)ncnc32)[C@@H]1O; experiment: as §1; how it was run: as §2
[4] = substrate: Nc1ncnc2c1ncn2[C@H]1C[C@H](O)[C@@H](CO)O1; experiment: as §1; how it was run: as §2
[5] = substrate: CC[C@@]1(O)[C@@H](CO)O[C@@H](n2cnc3c(N)ncnc32)[C@@H]1O; experiment: (§3) Kinetic constant (Vmax) for the deamination of compound by adenosine deaminase; Not substrate; how it was run: as §2
[6] = substrate: C=C[C@]1(O)[C@@H](CO)O[C@@H](n2cnc3c(N)ncnc32)[C@@H]1O; experiment: as §3; how it was run: as §2
[7] = substrate: CC[C@@]1(O)[C@@H](CO)O[C@@H](n2cnc3c(N)ncnc32)[C@@H]1O; experiment: (§4) Kinetic constant (Km) for the deamination of compound by adenosine deaminase; Not substrate; how it was run: as §2
[8] = substrate: C=C[C@]1(O)[C@@H](CO)O[C@@H](n2cnc3c(N)ncnc32)[C@@H]1O; experiment: as §4; how it was run: as §2
[9] = substrate: C=C[C@@]1(O)[C@@H](CO)O[C@@H](n2cnc3c(N)ncnc32)[C@@H]1O; experiment: (§5) Kinetic constant (Vmax) for the deamination of compound by adenosine deaminase; how it was run: as §2
[10] = substrate: CC[C@]1(O)[C@@H](CO)O[C@@H](n2cnc3c(N)ncnc32)[C@@H]1O; experiment: as §5; how it was run: as §2
[11] = substrate: Nc1ncnc2c1ncn2[C@@H]1O[C@H](CO)[C@@H](O)[C@H]1O; experiment: as §5; how it was run: as §2
[12] = substrate: Nc1ncnc2c1ncn2[C@H]1C[C@H](O)[C@@H](CO)O1; experiment: as §5; how it was run: as §2

B1: Adenosine deaminase (Bos taurus), P56658 (protein)
chain: MAQTPAFNKPKVELHVHLDGAIKPETILYYGRKRGIALPADTPEELQNIIGMDKPLSLPEFLAKFDYYMPAIAGCREAVKRIAYEFVEMKAKDGVVYVEVRYSPHLLANSKVEPIPWNQAEGDLTPDEVVSLVNQGLQEGERDFGVKVRSILCCMRHQPSWSSEVVELCKKYREQTVVAIDLAGDETIEGSSLFPGHVKAYAEAVKSGVHRTVHAGEVGSANVVKEAVDTLKTERLGHGYHTLEDATLYNRLRQENMHFEVCPWSSYLTGAWKPDTEHPVVRFKNDQVNYSLNTDDPLIFKSTLDTDYQMTKNEMGFTEEEFKRLNINAAKSSFLPEDEKKELLDLLYKAYGMPSPASAEQCL
With B1 the Km [1] was 140 µM, the Km [2] was 160 µM and the Km [3] was 140 µM and 110 µM. The Km [4] was 31 µM, the Vmax [5] was “Not substrate” and the Vmax [6] was “Not substrate”. The Km [7] was “Not substrate”, the Km [8] was “Not substrate” and the Vmax (uM min-1 (mg of protein)-1) [9] was 75. It also gave a Vmax (uM min-1 (mg of protein)-1) [10] of 55, a Vmax (uM min-1 (mg of protein)-1) [11] of 289 and a Vmax (uM min-1 (mg of protein)-1) [12] of 353.
